Source: ChEMBL document CHEMBL3098025, “Optimization of potency and pharmacokinetics of tricyclic indole derived inhibitors of HCV NS5B polymerase. Identification of ester prodrugs with improved oral pharmacokinetics” (Bioorg Med Chem, 2014)

Key:
Cynomolgus monkey [1] = assay: Prodrug conversion in cynomolgus monkey assessed as AUC (0 to 24 hrs) of 4-Fluoro-6-((6-fluoro-1H-benzo[d]imidazol-5-yl)methyl)-8-(2-oxo-1,2-dihydropyridin-3-yl)-6H-furo[2,3-e]indole-7-carboxylic acid level at 3 mg/kg, po; format: ADME, organism-based, Macaca fascicularis; parameters: time < 24 hr, dose 3 mg/kg, route oral; details: in vivo
Rattus norvegicus [2] = assay: Prodrug conversion in Sprague-Dawley rat assessed as AUC (0 to 24 hrs) of 4-Fluoro-6-((6-fluoro-1H-benzo[d]imidazol-5-yl)methyl)-8-(2-oxo-1,2-dihydropyridin-3-yl)-6H-furo[2,3-e]indole-7-carboxylic acid level at 10 mg/kg, po; format: ADME, organism-based; parameters: time < 24 hr, dose 10 mg/kg, route oral; details: in vivo
Outline: (§1)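 Dimethylaminoethyl ester prodrugs were dosed orally to rats at 10 mg/kg in 0.4% methylcellulose.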

Hepatitis C virus = assay: Antiviral activity against HCV1b assessed as inhibition of viral replication; format: functional, organism-based, Hepacivirus hominis; details: genotype 1b
Outline: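 In the cell-based HCV replicon assay, viral RNA levels were measured. EC50 is the concentration giving a 50% reduction in replicon RNA.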

Rattus norvegicus [3] = assay: Prodrug conversion in Sprague-Dawley rat assessed as AUC (0 to 24 hrs) of 6-((3-Amino-6-fluoro-1H-indazol-5-yl)methyl)-4-fluoro-8-(2-oxo-1,2-dihydropyridin-3-yl)-6H-furo[2,3-e]indole-7-carboxylic acid level at 10 mg/kg, po; format: ADME, organism-based; parameters: time < 24 hr, dose 10 mg/kg, route oral; details: in vivo; outline: as §1
Cynomolgus monkey [4] = assay: Prodrug conversion in cynomolgus monkey assessed as AUC (0 to 24 hrs) of 6-((3-Amino-6-fluoro-1H-indazol-5-yl)methyl)-4-fluoro-8-(2-oxo-1,2-dihydropyridin-3-yl)-6H-furo[2,3-e]indole-7-carboxylic acid level at 3 mg/kg, po; format: ADME, organism-based, Macaca fascicularis; parameters: time < 24 hr, dose 3 mg/kg, route oral; details: in vivo
Cynomolgus monkey [5] = assay: Prodrug conversion in cynomolgus monkey assessed as AUC (0 to 24 hrs) of 4-Fluoro-6-((6-fluoro-1H-indazol-5-yl)methyl)-8-(2-oxo-1,2-dihydropyridin-3-yl)-6H-furo[2,3-e]indole-7-carboxylic acid level at 3 mg/kg, po; format: ADME, organism-based, Macaca fascicularis; parameters: time < 24 hr, dose 3 mg/kg, route oral; details: in vivo
Rattus norvegicus [6] = assay: Prodrug conversion in Sprague-Dawley rat assessed as AUC (0 to 24 hrs) of 4-Fluoro-6-((6-fluoro-1H-indazol-5-yl)methyl)-8-(2-oxo-1,2-dihydropyridin-3-yl)-6H-furo[2,3-e]indole-7-carboxylic acid level at 10 mg/kg, po; format: ADME, organism-based; parameters: time < 24 hr, dose 10 mg/kg, route oral; details: in vivo; outline: as §1
Cynomolgus monkey [7] = assay: Prodrug conversion in cynomolgus monkey assessed as AUC (0 to 24 hrs) of 4-Fluoro-6-((6-methyl-1H-indazol-5-yl)methyl)-8-(2-oxo-1,2-dihydropyridin-3-yl)-6H-furo[2,3-e]indole-7-carboxylic acid level at 3 mg/kg, po; format: ADME, organism-based, Macaca fascicularis; parameters: time < 24 hr, dose 3 mg/kg, route oral; details: in vivo
Rattus norvegicus [8] = assay: Prodrug conversion in Sprague-Dawley rat assessed as AUC (0 to 24 hrs) of 4-Fluoro-6-((6-methyl-1H-indazol-5-yl)methyl)-8-(2-oxo-1,2-dihydropyridin-3-yl)-6H-furo[2,3-e]indole-7-carboxylic acid level at 10 mg/kg, po; format: ADME, organism-based; parameters: time < 24 hr, dose 10 mg/kg, route oral; details: in vivo; outline: as §1
Rattus norvegicus [9] = assay: Prodrug conversion in Sprague-Dawley rat assessed as AUC (0 to 24 hrs) of 6-((2-Aminoquinolin-4-yl)methyl)-4-fluoro-8-(2-oxo-1,2-dihydropyridin-3-yl)-6H-furo[2,3-e]indole-7-carboxylic acid level at 10 mg/kg, po; format: ADME, organism-based; parameters: time < 24 hr, dose 10 mg/kg, route oral; details: in vivo; outline: as §1
Cynomolgus monkey [10] = assay: Prodrug conversion in cynomolgus monkey assessed as AUC (0 to 24 hrs) of 6-((2-Aminoquinolin-4-yl)methyl)-4-fluoro-8-(2-oxo-1,2-dihydropyridin-3-yl)-6H-furo[2,3-e]indole-7-carboxylic acid level at 3 mg/kg, po; format: ADME, organism-based, Macaca fascicularis; parameters: time < 24 hr, dose 3 mg/kg, route oral; details: in vivo
[11] = Inhibition of HCV1b NS5B polymerase; parameters: species or system Hepatitis C virus subtype 1b
Liver microsome [12] = assay: Metabolic stability in human liver microsomes assessed as glutathione adduct formation; format: ADME
Liver microsome [13] = assay: Metabolic stability in human liver microsomes assessed as oxidation; format: ADME
Plasma = assay: Metabolic stability in po dosed Sprague-Dawley rat plasma assessed as glutathione adduct formation; format: ADME, organism-based; details: in vivo
Outline: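 Plasma samples from the full rat PK study (oral, 3 mg/kg) were analysed for metabolites, including glutathione adducts.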

[14] = Oral bioavailability in Sprague-Dawley rat at 3 mg/kg; format: ADME, organism-based; details: in vivo
[15] = AUC (0 to 6 hrs) in Sprague-Dawley rat at 10 mg/kg, po; format: ADME, organism-based; parameters: time < 6 hr, dose 10 mg/kg, route oral; details: plasma
Outline: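 Sprague Dawley rats received esters orally at 10 mg/kg in 0.4% methylcellulose, given as trifluoroacetate salts. Plasma levels of both the intact ester prodrug and the acid metabolite were measured. AUC was integrated over 0–6 h after dosing.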

EC50 (Hepatitis C virus) | IC50 [11] | AUC(0-t) at 6 h [15] | SMILES | further results
6 nM |  |  | CN(C)CCOC(=O)c1c(-c2ccc[nH]c2=O)c2c3occc3c(F)cc2n1Cc1cc2[nH]cnc2cc1F.O=C(O)C(F)(F)F | AUC (Cynomolgus monkey [1]): 14.6 µM·h; AUC (Rattus norvegicus [2]): 159 µM·h
4 nM |  |  | CN(C)CCOC(=O)c1c(-c2ccc[nH]c2=O)c2c3occc3c(F)cc2n1Cc1cc2c(N)n[nH]c2cc1F.O=C(O)C(F)(F)F | AUC (Rattus norvegicus [3]): 118 µM·h; AUC (Cynomolgus monkey [4]): 4.2 µM·h
6 nM |  |  | CN(C)CCOC(=O)c1c(-c2ccc[nH]c2=O)c2c3occc3c(F)cc2n1Cc1cc2cn[nH]c2cc1F.O=C(O)C(F)(F)F | AUC (Cynomolgus monkey [5]): 33 µM·h; AUC (Rattus norvegicus [6]): 222 µM·h
2 nM |  |  | Cc1cc2[nH]ncc2cc1Cn1c(C(=O)OCCN(C)C)c(-c2ccc[nH]c2=O)c2c3occc3c(F)cc21.O=C(O)C(F)(F)F | AUC (Cynomolgus monkey [7]): 10.7 µM·h; AUC (Rattus norvegicus [8]): 79 µM·h
7 nM |  |  | CN(C)CCOC(=O)c1c(-c2ccc[nH]c2=O)c2c3occc3c(F)cc2n1Cc1cc(N)nc2ccccc12.O=C(O)C(F)(F)F | AUC (Rattus norvegicus [9]): 651 µM·h; AUC (Cynomolgus monkey [10]): 17 µM·h
2600 nM | 17 nM |  | O=C(O)c1c(-c2ccc[nH]c2=O)c2c3occc3cc(F)c2n1Cc1cc(F)ccc1F | 
 | 2 nM |  | O=C(O)c1c(-c2ccc[nH]c2=O)c2c3occc3c(F)cc2n1Cc1cc(F)ccc1F | Stability (Liver microsome [12]): Stable; EC90 (Hepatitis C virus): 90 nM; Stability (Liver microsome [13]): Stable
15 nM | 4 nM | 1.7 µM·h | NC(=O)c1ccc(F)c(Cn2c(C(=O)O)c(-c3ccc[nH]c3=O)c3c4occc4c(F)cc32)c1 | Stability (Plasma): Stable; bioavailability [14]: 1.5%
30 nM | 5 nM | 9.3 µM·h | O=C(O)c1c(-c2ccc[nH]c2=O)c2c3occc3c(F)cc2n1Cc1ccc2nc[nH]c2c1 | 
7 nM | 3 nM | 7.7 µM·h | O=C(O)c1c(-c2ccc[nH]c2=O)c2c3occc3c(F)cc2n1Cc1cc2[nH]cnc2cc1F | 
8 nM | 6 nM | 1.2 µM·h | O=C(O)c1c(-c2ccc[nH]c2=O)c2c3occc3c(F)cc2n1Cc1cc2[nH]cnc2cc1Cl | 
3 nM | 4 nM | 2.1 µM·h | Nc1n[nH]c2cc(F)c(Cn3c(C(=O)O)c(-c4ccc[nH]c4=O)c4c5occc5c(F)cc43)cc12 | 
12 nM | 5 nM | 3.6 µM·h | Nc1n[nH]c2cc(Cn3c(C(=O)O)c(-c4ccc[nH]c4=O)c4c5occc5c(F)cc43)c(F)cc12 | 
20 nM | 6 nM | 7.2 µM·h | Cn1nc(N)c2cc(Cn3c(C(=O)O)c(-c4ccc[nH]c4=O)c4c5occc5c(F)cc43)c(F)cc21 | 
